Here are results for 1 compound from ChEMBL document CHEMBL4480426, “Novel multi-target directed ligands based on annelated xanthine scaffold with aromatic substituents acting on adenosine receptor and monoamine oxidase B. Synthesis, in vitro and in silico studies” (Bioorg Med Chem, 2019).

In one data set the target is T1, Adenosine receptor A1 (Homo sapiens, UniProt P30542).
T1 sequence (P30542 whole entry): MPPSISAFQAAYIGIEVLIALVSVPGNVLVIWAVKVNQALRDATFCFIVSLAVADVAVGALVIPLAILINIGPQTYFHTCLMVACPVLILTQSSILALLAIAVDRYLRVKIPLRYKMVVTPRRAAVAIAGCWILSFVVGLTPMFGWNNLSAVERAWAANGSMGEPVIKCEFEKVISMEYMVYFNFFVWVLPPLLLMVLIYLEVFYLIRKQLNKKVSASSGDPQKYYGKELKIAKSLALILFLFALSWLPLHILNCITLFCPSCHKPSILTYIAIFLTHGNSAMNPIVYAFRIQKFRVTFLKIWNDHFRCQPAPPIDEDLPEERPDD
Description: Displacement of [3H]CCPA from recombinant human adenosine A1 receptor expressed in CHO cells. The format is cell-based. On the technique in general: Displacement assays read how much labelled ligand stays bound in the presence of the test substance.

A further data set has as its target Adenosine receptor A2a (Homo sapiens, UniProt P29274). Description: Displacement of [3H]MSX2 from recombinant human adenosine A2a receptor expressed in HEK293 cells. It is filed as cell-based.
In the next data set the target is T2, Adenosine receptor A2b (Homo sapiens, UniProt P29275).
T2 sequence (P29275 whole entry): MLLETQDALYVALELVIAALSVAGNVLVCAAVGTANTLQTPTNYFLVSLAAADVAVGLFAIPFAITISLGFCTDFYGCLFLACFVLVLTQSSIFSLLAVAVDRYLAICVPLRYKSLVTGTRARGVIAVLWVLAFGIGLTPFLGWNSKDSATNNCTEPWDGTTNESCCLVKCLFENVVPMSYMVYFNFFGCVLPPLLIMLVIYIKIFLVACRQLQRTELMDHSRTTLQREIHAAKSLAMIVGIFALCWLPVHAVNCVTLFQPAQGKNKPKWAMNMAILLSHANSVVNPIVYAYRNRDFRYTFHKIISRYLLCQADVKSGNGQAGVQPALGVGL
Description: Displacement of [3H]PSB603 from recombinant human adenosine A2b receptor expressed in HEK293 cells. The format is cell-based.

For data set [1], the target named is T3, Adenosine receptor A3 (Homo sapiens) (UniProt P0DMS8).
T3 sequence (whole entry): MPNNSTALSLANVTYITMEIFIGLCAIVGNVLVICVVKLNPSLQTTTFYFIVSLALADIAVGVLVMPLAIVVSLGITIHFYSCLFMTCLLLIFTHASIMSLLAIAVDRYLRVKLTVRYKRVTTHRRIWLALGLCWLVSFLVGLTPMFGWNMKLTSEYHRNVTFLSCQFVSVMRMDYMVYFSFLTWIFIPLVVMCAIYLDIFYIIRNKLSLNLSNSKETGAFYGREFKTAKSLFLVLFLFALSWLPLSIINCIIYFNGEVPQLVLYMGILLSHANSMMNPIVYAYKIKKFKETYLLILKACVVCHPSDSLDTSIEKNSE
Put plainly: Displacement of [3H]PSB11 from recombinant human adenosine A3 receptor expressed in CHO cells at 1 uM relative to control. It is filed as cell-based. The method in brief:
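Purchased membranes of CHO cells expressing human A1 ([3H]CCPA) or human A3 ([3H]PSB-11). A single high compound concentration is screened first; for potent compounds, full inhibition curves spanning 3 orders of magnitude. At least three independent experiments.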

The target of data set [2] is T4, Amine oxidase [flavin-containing] A (Homo sapiens, UniProt P21397).
T4 sequence (P21397 whole entry): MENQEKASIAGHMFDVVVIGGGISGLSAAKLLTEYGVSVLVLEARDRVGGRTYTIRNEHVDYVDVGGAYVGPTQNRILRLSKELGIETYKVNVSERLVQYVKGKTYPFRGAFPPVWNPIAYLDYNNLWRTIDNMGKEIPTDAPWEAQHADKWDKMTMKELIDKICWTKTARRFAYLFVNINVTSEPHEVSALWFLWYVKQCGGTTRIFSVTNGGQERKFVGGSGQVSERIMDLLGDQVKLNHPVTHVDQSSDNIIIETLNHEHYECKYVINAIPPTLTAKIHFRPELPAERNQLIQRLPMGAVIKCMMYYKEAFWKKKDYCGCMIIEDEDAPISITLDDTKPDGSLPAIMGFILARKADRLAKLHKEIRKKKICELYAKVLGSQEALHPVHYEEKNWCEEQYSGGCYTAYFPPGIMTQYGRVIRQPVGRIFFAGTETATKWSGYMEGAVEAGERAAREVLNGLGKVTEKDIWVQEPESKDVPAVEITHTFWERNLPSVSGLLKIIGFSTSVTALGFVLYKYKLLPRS
Description: Inhibition of recombinant human MAOA expressed in baculovirus infected BTI insect cells using p-tyramine as substrate preincubated for 30 mins followed by substrate addition and measured over 45 mins by horseradish peroxidase-Amplex Red-coupled fluorometric assay. The method in brief: (§1)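 Human recombinant MAO-A or MAO-B enzyme. Activity detected fluorometrically with the Amplex Red monoamine oxidase assay.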

The target in data set [3] is T4, Amine oxidase [flavin-containing] A. Put plainly: Inhibition of recombinant human MAOA expressed in baculovirus infected BTI insect cells at 1 to 100 uM using p-tyramine as substrate preincubated for 30 mins followed by substrate addition and measured over 45 mins by horseradish peroxidase-Amplex Red-coupled fluorometric assay relative to control. The note with it: 0.75 h. The procedure, abridged:
as §1

Data set [4] is described as follows: Solubility of the compound in MEM media at 10 to 100 uM. The format is physicochemical.
The next data set has as its system Brain. Put plainly: Antioxidant activity in rat brain homogenate assessed as inhibition of FeCl2/ascorbic acid-induced lipid peroxidation by measuring reduction in TBARS level at 1000 uM preincubated for 5 mins followed by FeCl2/ascorbic acid addition and measured after 30 mins relative to control. It is filed as functional, tissue-based. Also on record: scale not given: the % may be the effect or the level left. The procedure, abridged: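 Rat brain homogenate in 0.9% saline, 10 mg tissue/ml, preincubated 5 min at 37 °C with compound or vehicle. Peroxidation started with 0.5 mM FeCl2 plus 2 mM ascorbic acid (added-solution concentrations). After 30 min, stopped with 0.2% BHT. Thiobarbituric acid reagent added, heated 15 min in boiling water, TBARS extracted into n-butanol and read at 532 nm. Carvedilol as reference.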

Sequence of Adenosine receptor A2a (P29274 whole entry): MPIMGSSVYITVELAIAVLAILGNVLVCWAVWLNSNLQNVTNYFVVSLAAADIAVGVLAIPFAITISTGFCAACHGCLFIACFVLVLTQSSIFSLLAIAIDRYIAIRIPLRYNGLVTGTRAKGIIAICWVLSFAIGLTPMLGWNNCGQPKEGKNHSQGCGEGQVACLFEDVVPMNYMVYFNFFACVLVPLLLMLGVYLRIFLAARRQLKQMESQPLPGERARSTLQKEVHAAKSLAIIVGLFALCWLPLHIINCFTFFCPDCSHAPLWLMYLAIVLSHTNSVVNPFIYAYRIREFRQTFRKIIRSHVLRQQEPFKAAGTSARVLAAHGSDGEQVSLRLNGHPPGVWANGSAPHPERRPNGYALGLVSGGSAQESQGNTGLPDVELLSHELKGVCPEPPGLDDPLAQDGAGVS

For `Cn1c(=O)c2c(nc3n2CCCCN3Cc2ccc(Cl)c(Cl)c2)n(C)c1=O`, the Ki on Adenosine receptor A1, at Adenosine receptor A2a and on Adenosine receptor A2b was more than 1 µM each time. Moreover, the inhibition (as a rule, the change of the read-out against control, counted positive when it falls) in data set [1] came out at 26%. Besides, in data set [2], the IC50 – broadly, the concentration at which inhibition is half-maximal – is more than 1 µM. Moreover, in data set [3], the “inhibition (INH)” value came to 5%. In addition, the solubility entry in data set [4] is “Insoluble”. Further, the Activity with Brain was found to be 16.6%.
